This note sets out measurements from ChEMBL document CHEMBL2417515, “Microwave assisted synthesis of some hybrid molecules derived from norfloxacin and investigation of their biological activities” (Eur J Med Chem, 2013).

SMILES strings stand for the structures. Values after ≈ are worked out from the molar mass of the structure shown. Active and inactive are the calls of the source. No cut-off for these calls is given here. Where only a bound is given, the exact number is not on record here.

For orientation: MIC means the lowest concentration found to suppress growth. The term IC50 denotes the midpoint of a concentration-inhibition curve. The inhibition is the change of the read-out against control, counted positive when it falls.

One test has as its system Bacillus cereus. Description: Antimicrobial activity against Bacillus cereus 702 Roma after 18 to 24 hrs by double microdilution method. The format is functional. The method, boiled down: (§1)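 Twofold broth microdilution in Mueller-Hinton broth, pH 7.3. Compounds come from 20.000 µg/mL stocks in hexane. […] Ampicillin serves as reference drug and DMSO diluted 1:10 as solvent control.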
On the technique in general: In broth dilution the organism is exposed to a series of concentrations in liquid medium.

Another test deals with Enterococcus faecalis. Description: Antimicrobial activity against Enterococcus faecalis ATCC 29212 after 18 to 24 hrs by double microdilution method. The format is functional. The method, boiled down: as §1
The test system of a further test is Staphylococcus aureus. Nature of the test: Antimicrobial activity against Staphylococcus aureus ATCC 25923 after 18 to 24 hrs by double microdilution method. The format is functional. The method, boiled down: as §1
For another test, the system named is Pseudomonas aeruginosa. Description: Antimicrobial activity against Pseudomonas aeruginosa ATCC 43288 after 18 to 24 hrs by double microdilution method. Type of test: functional. The method, boiled down:
as §1

For test [1], the system named is Yersinia pseudotuberculosis. Description: Antimicrobial activity against Yersinia pseudotuberculosis ATCC 911 after 18 to 24 hrs by double microdilution method. Type of test: functional. The method, boiled down:
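Double broth microdilution MIC (µg/mL). Mueller-Hinton broth pH 7.3; plates incubated 18–24 h at 35 °C. Compounds dissolved in […] as 20.000 µg/mL stock. Ampicillin as reference antibacterial; DMSO diluted 1:10 as solvent control.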

The subject of the next test is Saccharomyces cerevisiae. Nature of the test: Antimicrobial activity against Saccharomyces cerevisiae RSKK 251 after 18 to 24 hrs by double microdilution method. Type of test: functional.
A further test concerns Candida albicans. Description: Antimicrobial activity against Candida albicans ATCC 60193 after 18 to 24 hrs by double microdilution method. The format is functional.
Test [2] deals with Mycolicibacterium smegmatis. Description: Antimicrobial activity against Mycobacterium smegmatis ATCC 607 after 48 to 72 hrs by double microdilution method. Type of test: functional.
In the next test the target is Urease (Canavalia ensiformis, UniProt P07374). Nature of the test: Inhibition of Jack bean urease using urea as substrate assessed as production of ammonia after 15 mins. The method, boiled down:
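Jack bean urease in buffer (100 mM urea, 0.01 M K2HPO4, 1 mM EDTA, 0.01 M LiCl, pH 8.2) incubated with compound 15 min at room temperature. Ammonia read by indophenol method (phenol/nitroprusside plus NaOH/NaOCl), absorbance 625 nm after 20 min. % inhibition = 100 − (OD test/OD control)×100. IC50 from serial concentrations (250 to 0.114 µg/mL), triplicate; thiourea standard.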

Test [3] addresses Urease (Canavalia ensiformis) (UniProt P07374). Nature of the test: Inhibition of Jack bean urease using urea as substrate assessed as production of ammonia at 100 ug/ml after 15 mins. The method, boiled down:
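Jack bean urease with buffer (100 mM urea, 0.01 M K2HPO4, 1 mM EDTA, 0.01 M LiCl, pH 8.2) and compound, 15 min at room temperature. Ammonia read by indophenol method (phenol/nitroprusside plus NaOH/NaOCl), A625 after 20 min. % inhibition = 100 − (OD test/OD control)×100. Thiourea as standard; triplicates.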

Chain of Urease (P07374 whole entry): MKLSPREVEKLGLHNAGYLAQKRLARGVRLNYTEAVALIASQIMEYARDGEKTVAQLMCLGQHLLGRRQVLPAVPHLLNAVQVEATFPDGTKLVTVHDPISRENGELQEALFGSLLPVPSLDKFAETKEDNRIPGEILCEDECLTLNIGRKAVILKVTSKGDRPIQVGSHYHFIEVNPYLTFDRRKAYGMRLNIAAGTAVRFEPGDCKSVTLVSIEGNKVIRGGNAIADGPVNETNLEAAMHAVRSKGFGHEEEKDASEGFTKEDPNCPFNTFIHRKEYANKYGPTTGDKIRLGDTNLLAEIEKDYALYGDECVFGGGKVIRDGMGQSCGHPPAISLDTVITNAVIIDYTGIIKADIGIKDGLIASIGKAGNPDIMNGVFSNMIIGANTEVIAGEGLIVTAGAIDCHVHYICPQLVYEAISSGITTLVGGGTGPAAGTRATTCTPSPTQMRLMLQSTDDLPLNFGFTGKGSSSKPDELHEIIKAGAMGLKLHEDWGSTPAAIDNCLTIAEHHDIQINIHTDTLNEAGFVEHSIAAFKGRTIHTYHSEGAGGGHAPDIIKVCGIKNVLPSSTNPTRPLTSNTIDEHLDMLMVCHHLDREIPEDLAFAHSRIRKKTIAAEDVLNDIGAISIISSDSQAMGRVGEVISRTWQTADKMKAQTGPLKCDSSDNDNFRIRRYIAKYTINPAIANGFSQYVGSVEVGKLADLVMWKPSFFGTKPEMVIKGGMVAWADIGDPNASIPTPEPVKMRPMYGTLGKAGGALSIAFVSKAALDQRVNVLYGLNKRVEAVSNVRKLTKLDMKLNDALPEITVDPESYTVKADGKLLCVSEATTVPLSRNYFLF
Chain of Urease (Canavalia ensiformis) (P07374 whole entry, looked up): as the sequence (P07374 whole entry) above

Regarding `CC1(C)S[C@@H]2[C@H](NC(=O)[C@H](N)c3ccccc3)C(=O)N2[C@H]1C(=O)O` [AMPICILLIN], the MIC against Bacillus cereus was 15 µg/mL (≈ 42.9 µM); in the test with Enterococcus faecalis, 10 µg/mL (≈ 28.6 µM); in the test on Staphylococcus aureus it was 35 µg/mL (≈ 100 µM); in the test on Pseudomonas aeruginosa it was more than 128 µg/mL; in [1], 18 µg/mL (≈ 51.5 µM).

As to `OC(Cn1cncn1)(Cn1cncn1)c1ccc(F)cc1F` [FLUCONAZOLE], the MIC with Saccharomyces cerevisiae and in the test with Candida albicans was less than 8 µg/mL each time.

Take `CN[C@@H]1[C@H](O[C@H]2[C@H](O[C@H]3[C@H](O)[C@@H](O)[C@H](N=C(N)N)[C@@H](O)[C@@H]3N=C(N)N)O[C@@H](C)[C@]2(O)C=O)O[C@@H](CO)[C@H](O)[C@H]1O` [STREPTOMYCIN]: in test [2], the minimum inhibitory concentration (MIC) came to 4 µg/mL (≈ 6.88 µM).

Consider `NC(N)=S` [THIOUREA], for which the half-inhibitory concentration (IC50) at Urease is 678 µM.

Take `CCN1CC(=O)S/C1=N\c1ccc(N2CCN(c3cc4c(cc3F)c(=O)c(C(=O)O)cn4CC)CC2)c(F)c1`: the MIC against Saccharomyces cerevisiae, in the test with Candida albicans, against Bacillus cereus, against Enterococcus faecalis and against Staphylococcus aureus was 250 µg/mL (≈ 450 µM) each time. Also, the MIC entry (in test [2]; in the test with Pseudomonas aeruginosa; in [1]) was “inactive” in each case.

Consider `CCn1cc(C(=O)O)c(=O)c2cc(F)c(N3CCN(c4ccc(/N=C5\SC(=O)CN5Cc5ccccc5)cc4F)CC3)cc21`, for which the minimal inhibitory concentration (MIC) against Saccharomyces cerevisiae was determined as 250 µg/mL (≈ 405 µM); in the test on Candida albicans, 250 µg/mL (≈ 405 µM); in [2], 62.5 µg/mL (≈ 101 µM); in the test with Bacillus cereus it was 125 µg/mL (≈ 202 µM); against Enterococcus faecalis, 125 µg/mL (≈ 202 µM); with Staphylococcus aureus, 125 µg/mL (≈ 202 µM). This molecule showed an MIC in test [1] of 62.5 µg/mL (≈ 101 µM). The MIC entry with Pseudomonas aeruginosa is “inactive”.

For the molecule `CCn1cc(C(=O)O)c(=O)c2cc(F)c(N3CCN(c4ccc(/N=c5\sc(-c6ccc(Cl)cc6)cn5Cc5ccccc5)cc4F)CC3)cc21`, the minimum inhibitory concentration (MIC) in the test on Saccharomyces cerevisiae, in the test on Candida albicans and in the test with Enterococcus faecalis was 250 µg/mL (≈ 351 µM) throughout. Moreover, the MIC result (in [2]; with Bacillus cereus; in the test with Staphylococcus aureus; with Pseudomonas aeruginosa; in test [1]) was “inactive” throughout.

With `CCn1cc(C(=O)O)c(=O)c2cc(F)c(N3CCN(c4ccc(NC(=S)NCCCN5CCOCC5)cc4F)CC3)cc21`, the MIC result (in the test on Saccharomyces cerevisiae; with Candida albicans; in test [2]) was “inactive” throughout. The MIC was determined as 125 µg/mL (≈ 203 µM) with Bacillus cereus; 31.2 µg/mL (≈ 50.8 µM) in the test on Enterococcus faecalis; 15.6 µg/mL (≈ 25.4 µM) in the test with Staphylococcus aureus; 500 µg/mL (≈ 813 µM) in the test on Pseudomonas aeruginosa; 62.5 µg/mL (≈ 102 µM) in test [1].

`CCNC(=S)Nc1ccc(N2CCN(c3cc4c(cc3F)c(=O)c(C(=O)O)cn4CC)CC2)c(F)c1`: the MIC in the test with Saccharomyces cerevisiae and in the test with Candida albicans was 250 µg/mL (≈ 485 µM) in each case. The MIC result (in [2]; in the test on Bacillus cereus; with Enterococcus faecalis; in the test on Staphylococcus aureus; in the test on Pseudomonas aeruginosa; in [1]) was “inactive” throughout.

In the case of `CCn1cc(C(=O)O)c(=O)c2cc(F)c(N3CCN(c4ccc(NC(=O)NCc5ccccc5)cc4F)CC3)cc21`, the minimum inhibitory concentration (MIC) against Saccharomyces cerevisiae was 250 µg/mL (≈ 445 µM); against Candida albicans it was 500 µg/mL (≈ 890 µM); against Bacillus cereus, 500 µg/mL (≈ 890 µM); in the test on Enterococcus faecalis, 500 µg/mL (≈ 890 µM); in the test on Staphylococcus aureus, 500 µg/mL (≈ 890 µM). Also, the MIC result (in test [2]; with Pseudomonas aeruginosa; in test [1]) was “inactive” throughout.

Regarding `COc1ccc(/C=N\NC(=O)CN2CCN(c3ccccc3OC)CC2)cc1O`, the MIC was 31.3 µg/mL (≈ 78.6 µM) with Saccharomyces cerevisiae; 62.5 µg/mL (≈ 157 µM) against Candida albicans; 31.3 µg/mL (≈ 78.6 µM) in [2]; 31.3 µg/mL (≈ 78.6 µM) in the test with Bacillus cereus; 15.6 µg/mL (≈ 39.2 µM) against Enterococcus faecalis; 31.3 µg/mL (≈ 78.6 µM) with Staphylococcus aureus. Further, the MIC (in the test with Pseudomonas aeruginosa; in test [1]) was 31.3 µg/mL (≈ 78.6 µM) throughout.

`CCn1cc(C(=O)O)c(=O)c2cc(F)c(N3CCN(c4ccc([N+](=O)[O-])cc4F)CC3)cc21`: the MIC entry (in the test with Saccharomyces cerevisiae; with Candida albicans; in test [2]; in the test with Bacillus cereus; in the test with Enterococcus faecalis; with Staphylococcus aureus) was “inactive” in each case. For the same molecule, the MIC result in the test on Pseudomonas aeruginosa was “inactive”. In test [1], this molecule showed an MIC of 31.5 µg/mL (≈ 68.7 µM).

Take `CCn1cc(C(=O)O)c(=O)c2cc(F)c(N3CCN(C(=O)CCl)CC3)cc21`: the MIC result with Saccharomyces cerevisiae and in the test on Candida albicans was “inactive” each time. The minimal inhibitory concentration (MIC) in test [2] is 0.42 µg/mL (≈ 1.06 µM); against Bacillus cereus, 0.21 µg/mL (≈ 0.531 µM); with Enterococcus faecalis, 0.21 µg/mL (≈ 0.531 µM); against Staphylococcus aureus, 0.21 µg/mL (≈ 0.531 µM); against Pseudomonas aeruginosa, 15.6 µg/mL (≈ 39.4 µM); in test [1] it was 1.7 µg/mL (≈ 4.29 µM).

For the molecule `CCn1cc(C(=O)O)c(=O)c2cc(F)c(N3CCN(c4ccc(NC(=S)NCc5ccccc5)cc4F)CC3)cc21`, the MIC result with Saccharomyces cerevisiae and in the test with Candida albicans was “inactive” throughout. Also, the MIC was 0.97 µg/mL (≈ 1.68 µM) in [2]; less than 1.9 µg/mL in the test with Bacillus cereus; less than 1.9 µg/mL in the test with Enterococcus faecalis; less than 1.9 µg/mL with Staphylococcus aureus; 31.5 µg/mL (≈ 54.5 µM) in the test with Pseudomonas aeruginosa; less than 1.9 µg/mL in test [1].

As to `CCn1cc(-c2ccc(Cl)cc2)s/c1=N\c1ccc(N2CCN(c3cc4c(cc3F)c(=O)c(C(=O)O)cn4CC)CC2)c(F)c1`, the MIC result (in the test on Saccharomyces cerevisiae; in the test with Candida albicans; in test [2]; in the test on Enterococcus faecalis; with Staphylococcus aureus; in the test with Pseudomonas aeruginosa) was “inactive” throughout. The MIC entry in test [1] is “inactive”. For the same molecule, the MIC with Bacillus cereus is 1000 µg/mL (≈ 1540 µM).

For `CCn1cc(C(=O)O)c(=O)c2cc(F)c(N3CCN(C(=O)CSc4nnc(CN5CCN(c6ccccc6OC)CC5)n4-c4ccccc4)CC3)cc21`, the concentration for half-maximal inhibition (IC50) at Urease is 27.7 µM. Further, the inhibition in test [3] is 86.2%.

As to `CCn1cc(C(=O)O)c(=O)c2cc(F)c(N3CCN(c4ccc(N)cc4F)CC3)cc21`, the MIC result with Saccharomyces cerevisiae and in the test with Candida albicans was “inactive” in each case. For the same molecule, the minimal inhibitory concentration (MIC) in test [2] is 1.95 µg/mL (≈ 4.55 µM); against Bacillus cereus, less than 1.9 µg/mL; against Enterococcus faecalis it was less than 1.9 µg/mL; with Staphylococcus aureus, less than 1.9 µg/mL; with Pseudomonas aeruginosa, 7.81 µg/mL (≈ 18.2 µM); in [1] it was less than 1.9 µg/mL.

With `COc1ccccc1N1CCN(CC(=O)N/N=C\c2ccccc2O)CC1`, the MIC in the test on Saccharomyces cerevisiae was 62.5 µg/mL (≈ 170 µM); in the test with Candida albicans, 250 µg/mL (≈ 679 µM); in test [2] it was 31.3 µg/mL (≈ 85 µM); with Bacillus cereus, 31.3 µg/mL (≈ 85 µM); with Enterococcus faecalis, 15.6 µg/mL (≈ 42.3 µM); against Staphylococcus aureus, 31.3 µg/mL (≈ 85 µM). Moreover, the minimum inhibitory concentration (MIC) against Pseudomonas aeruginosa is 62.5 µg/mL (≈ 170 µM); in test [1], 31.3 µg/mL (≈ 85 µM).
